Results collected from several papers.

| Structure (SMILES) | matrix | concentration | time | pH | Papp [×10⁻⁶ cm/s] |
| --- | --- | --- | --- | --- | --- |
| Fc1cccc(F)c1-c1nc(N2CCC(c3ccccn3)C2)c2ccccc2n1 (stereo not shown) | PAMPA | 10 µM | 3 h | pH 7.4 | 35.5 |
| O=c1[nH]c2sccc2c(=O)n1O | PAMPA | 10 µM | 5 h | – | 0.08 |
| O=C(NCCN1CCCC1)c1cc(-c2ccc(CN3CCOCC3)cc2)nc2ccc(F)cc12 | PAMPA | – | – | – | 7.3 |
| CN(C)CCn1cnc2c(c(-c3ccccc3)c(-c3ccccc3)n2Cc2ccccc2)c1=N | PAMPA | 50 µM | 30 min | – | 1360 |
| c1ccc(-c2nc(N3CCc4nc[nH]c4C3)c3ccccc3n2)nc1 | PAMPA | 10 µM | 3 h | pH 7.4 | 11.8 |
| CN1CC(=O)O[C@H](Cc2ccccc2)C(=O)NCC(=O)N(C)CC(=O)O[C@H](Cc2ccccc2)C(=O)NCC1=O | PAMPA | – | – | – | 15 |
| N=c1c2c(-c3ccccc3)c(-c3ccccc3)n(Cc3ccccc3)c2ncn1[C@H]1CC[C@H](O)CC1 | PAMPA | 50 µM | 30 min | – | > 1000 |
| CCn1ccc2nc(-c3ccccn3)nc(N3CCC(c4ccccn4)C3)c21 (stereo not shown) | PAMPA | 10 µM | 3 h | pH 7.4 | 21 |
| CC(C)c1noc(C2CCN(c3ncnc(Nc4ccc(S(C)(=O)=O)cc4F)c3[N+](=O)[O-])CC2)n1 | PAMPA-BBB | 0.5 µM | 4 h | pH 7.4 | 3.02 |
| Cc1sc2c(=O)n(O)c(=O)[nH]c2c1C | PAMPA | 10 µM | 5 h | – | 0.5 |
| N=c1c2c(-c3ccccc3)cn(Cc3ccccc3)c2ncn1C1CCOCC1 | PAMPA | 50 µM | 30 min | – | 1730 |
| O=C(CCCN1CCC(O)(c2ccc(Cl)cc2)CC1)c1ccc(F)cc1 | PAMPA-BBB | 50 µM | 16 h | pH 7.4 | 21.4 |
| N=c1c2c(-c3ccccc3)cn(Cc3ccccc3)c2ncn1CCO | PAMPA | 50 µM | 30 min | – | 1270 |
| c1ccc(-c2cccc(Nc3nccc(NC4CCCCC4)n3)c2)nc1 | PAMPA | 50 nM | 30 min | – | 1530 |
| O=C(O)c1ccc2c(c1)nc(NCc1ccccc1)c1ncncc12 | PAMPA | – | 5 h | pH 7.4 | 2.79 |
| COc1ccc(Nc2nc(-c3ccccn3)nc3ccccc23)cc1 | PAMPA | 10 µM | 3 h | pH 7.4 | 36.3 |
| Cc1sc2[nH]c(=O)n(O)c(=O)c2c1C | PAMPA | 10 µM | 5 h | – | 1 |
| c1cncc(-c2cccc(Nc3nccc(NC4CCC4)n3)c2)c1 | PAMPA | 50 nM | 30 min | – | 2050 |
| Cn1c(=O)c2c(ncn2C)n(C)c1=O | PAMPA | 200 µM | 5 h | – | 6.85 |
| c1ccc(-c2nc(N3CCC(c4ccccn4)C3)c3ccccc3n2)nc1 (stereo not shown) | PAMPA | 10 µM | 3 h | pH 7.4 | 22.6 |
| CC(C)Nc1ccnc(Nc2cccc(-c3nccs3)c2)n1 | PAMPA | 50 nM | 30 min | – | 1960 |
| O=c1[nH]c2sc3c(c2c(=O)n1O)CCNC3 | PAMPA | 10 µM | 5 h | – | 0.07 |

| Structure (SMILES) | matrix | concentration | time | pH | Papp [×10⁻⁶ cm/s] |
| --- | --- | --- | --- | --- | --- |
| CC(C)Nc1ccnc(Nc2cccc(-c3ccccn3)c2)n1 | PAMPA | 50 nM | 30 min | – | 2010 |
| O=c1[nH]c2cc(-c3ccc(Cl)cc3)sc2c(=O)n1O | PAMPA | 10 µM | 5 h | – | 1 |
| O=C(O)c1ccc2c(c1)nc(NCc1ccccc1)c1ncccc12 | PAMPA | – | 5 h | pH 7.4 | 6.53 |
| COc1ccc(C(CO)Nc2ncnc3sc(-c4ccccc4)cc23)cc1 (stereo not shown) | PAMPA | – | – | – | 240 |
| CC(C)Nc1ccnc(Nc2ccccc2-c2ccccc2)n1 | PAMPA | 50 nM | 30 min | – | 2360 |
| Cc1cc(C)c2cc(C(=O)NC3CCCCCCC3)[nH]c2c1 | PAMPA | – | 16 h | – | 0.18 |
| C[C@@H](NC(=O)[C@@H](CC(=O)N1CCC(N2CCCCC2)CC1)N1C(=O)[C@@H](N2C(=O)OC[C@@H]2c2ccccc2)[C@H]1/C=C/c1cccc(F)c1)c1ccccc1 | PAMPA-BBB | 25 µg/mL | 18 h | pH 7.4 | > 4 |
| c1ccc(-c2nc(NCc3ccco3)c3ccccc3n2)nc1 | PAMPA | 10 µM | 3 h | pH 7.4 | 22.8 |
| N=c1c2c(-c3ccccc3)c(-c3ccccc3)n(Cc3ccc(OC(F)(F)F)cc3)c2ncn1[C@H]1CC[C@H](O)CC1 | PAMPA | 50 µM | 30 min | – | 1250 |
| COC(=O)c1cccc(-c2cccc(Nc3nccc(NC4CCCCC4)n3)c2)c1 | PAMPA | 50 nM | 30 min | – | 76.9 |
| COc1ccc(CCn2cnc3c(c(-c4ccccc4)c(-c4ccccc4)n3Cc3ccccc3)c2=N)cc1OC | PAMPA | 50 µM | 30 min | – | 1200 |
| Cc1cc(-c2ccc(Sc3cc(=O)n(O)c(=O)[nH]3)cc2)ccc1F | PAMPA | 10 µM | 5 h | – | 1.1 |
| O=c1[nH]c2scc(-c3ccc(Cl)cc3)c2c(=O)n1O | PAMPA | 10 µM | 5 h | – | 0.5 |
| c1ccc(CN2CCN(c3nc(-c4ccccn4)nc4ccccc34)CC2)cc1 | PAMPA | 10 µM | 3 h | pH 7.4 | 32.8 |
| O=c1[nH]c2sc(-c3ccc(F)cc3)cc2c(=O)n1O | PAMPA | 10 µM | 5 h | – | 0.6 |
| N#Cc1cccc(-c2nc(N3CCC(c4ccccn4)C3)c3ccccc3n2)c1 (stereo not shown) | PAMPA | 10 µM | 3 h | pH 7.4 | 36.9 |
| CNc1ccnc(Nc2cccc(-c3cccnc3)c2)n1 | PAMPA | 50 nM | 30 min | – | 2250 |
| CC[C@@H](C)[C@@H]1NC(=O)[C@@H](Cc2ccccc2)OC(=O)CN(C)C(=O)[C@H]([C@H](C)CC)NC(=O)[C@@H](Cc2ccccc2)OC(=O)CN(C)C1=O | PAMPA | – | – | – | 28 |
| CC(=O)CC(c1ccccc1)c1c(O)c2ccccc2oc1=O (stereo not shown) | PAMPA | 10 µM | 24 h | pH 7.4 | 1.5 |
| CC(C)Nc1ccnc(Nc2cccc(-n3ccnc3)c2)n1 | PAMPA | 50 nM | 30 min | – | 2070 |
| Cc1nc2n(c(=O)c1CCN1CCC(c3noc4cc(F)ccc34)CC1)CCCC2 | PAMPA-BBB | 50 µM | 16 h | pH 7.4 | 15.5 |
